Apaf1 inhib: inhibitors of human Apaf-1 apoptosome, primary screen, biochemical, DEVD-Rh110 fluorescence, uHTS. Apoptotic protease-activating factor 1 (Homo sapiens), O14727. reconstituted apoptosome caspase-3 activity. inhibition, % at 20 µM. 0.71% of 330,000 active. AID 489030, 2010; active means inhibition of at least 40% at 20 µM;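 further: plate controls were DMSO wells for no effect and DEVD-CHO caspase inhibitor wells for full effect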
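System – cell-free apoptosome with Apaf-1, procaspase-3 and caspase-9 · Buffer or medium – pH 7.5 Hepes buffer with CHAPS, BSA, DTT · Also added – cytochrome c with DEVD-Rh110 · Times – 30 min compound preincubation, 50 min activation, room temperature · Technique – Rh110 fluorescence intensity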
TDP2 absorb: human TDP2 enzyme inhibitors, primary screen, biochemical, epi absorbance, recombinant enzyme | 0.34% of 370,000 active | AID 720702, 2013 | T5PNP hydrolysis, p-nitrophenol absorbance 415 nm | inhibition, % at 12.8 µM | Tyrosyl-DNA phosphodiesterase 2 (Homo sapiens), O95551;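 active means inhibition above the mean of all tested compounds plus 3 SD, set per campaign, cut at about 25% in these data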;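 further: 0% = DMSO with enzyme and 100% = buffer with substrate but no TDP2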
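Material: recombinant human TDP2; quantity: TDP2 enzyme at 120 nM final; medium: Tris-HCl pH 7.5 with MgCl2; compound: single concentration, 12.8 µM nominal, with 1% DMSO; incubation: 2 h enzyme incubation at 37 °C; signal: epi absorbance; measure: percent inhibition; benchmarks: high control without enzyme, low control DMSO plus TDP2; repeats: singlicate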
GSTO1 inh: inhibitors of recombinant GSTO1, primary screen, counter-screen for RBBP9 inhibitor project, biochemical, fluorescence polarization; activity-based probe fluorescence polarization; inhibition, % at 5.96 µM; 1.1% of 300,000 active; AID 1974, 2009;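 active means inhibition above the campaign mean inhibition plus 3 SD, cut at about 35% in these data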;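 further: 0% = GSTO1-1 with DMSO and 100% = wells lacking GSTO1-1 enzyme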
Target sequence (P78417 whole entry, looked up): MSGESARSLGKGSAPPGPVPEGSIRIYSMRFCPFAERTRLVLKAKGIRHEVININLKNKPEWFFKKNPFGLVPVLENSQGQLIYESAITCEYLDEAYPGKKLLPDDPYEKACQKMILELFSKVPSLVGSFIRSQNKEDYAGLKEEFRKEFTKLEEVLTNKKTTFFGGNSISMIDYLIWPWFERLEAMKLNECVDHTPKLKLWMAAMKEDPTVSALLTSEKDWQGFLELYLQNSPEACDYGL
PP1 counter: PP1-alpha phosphatase inhibitors, primary screen, counter-screen for PP5 inhibitor project, biochemical, fluorescence, OMFP substrate, single point. 0.9% of 320,000 active. inhibition, % at 6.7 µM. purified PP1alpha;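 active means inhibition above the mean inhibition of all tested compounds plus 3 SD, computed separately for each screening campaign, cut at about 15% in these data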
Target sequence (P62136 whole entry, looked up): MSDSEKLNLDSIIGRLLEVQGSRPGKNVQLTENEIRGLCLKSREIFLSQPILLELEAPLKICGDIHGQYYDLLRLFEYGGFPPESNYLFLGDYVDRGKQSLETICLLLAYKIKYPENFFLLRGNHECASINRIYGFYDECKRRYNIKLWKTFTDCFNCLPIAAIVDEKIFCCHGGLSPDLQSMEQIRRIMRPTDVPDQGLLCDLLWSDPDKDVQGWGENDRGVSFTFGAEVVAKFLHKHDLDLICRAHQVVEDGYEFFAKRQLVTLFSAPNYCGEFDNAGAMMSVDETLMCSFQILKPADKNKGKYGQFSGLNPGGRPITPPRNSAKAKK
PP5 inh: PP5 phosphatase inhibitors, primary screen, biochemical, fluorescence; purified PP5c, OMFP substrate fluorescence; Serine/threonine-protein phosphatase 5 (Homo sapiens), P53041; inhibition, % at 6.7 µM; 0.18% of 320,000 active;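 active means inhibition above the campaign's mean inhibition across all tested compounds plus 3 SD, cut at about 9.5% in these data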;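 further: 0% = DMSO only and 100% = 100 µM cantharidin control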
Apaf-1 inh conf: Apaf-1 inhibitors, single-dose retest, confirmation, biochemical, fluorescence, DEVD-Rh110, 20 µM | shares compounds with Apaf1 inhib | reconstituted apoptosome, caspase-3 DEVD-Rh110 fluorescence | inhibition, % at 20 µM | 25% of 1,800 active;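 active means mean inhibition of at least 40% at 20 µM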;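 further: plate controls were DMSO wells for no effect and DEVD-CHO caspase inhibitor control wells for full effect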
Rh110 interf inh: Rh110 fluorescence interference by putative Apaf-1 inhibitors, confirmation, artefact control for Apaf-1 inhibitor project, biochemical, 20 µM | shares compounds with Apaf1 inhib | quenched caspase reaction | activation (fluorescence interference), % at 20 µM | 1,800 tested, under 10 active;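 active means signal rise of 40% or more at 20 µM, treated as a fluorescence artifact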
Fluor interf inh: fluorescence interference of Apaf-1 inhibitor hits, dose response, artefact control for Apaf-1 inhibitor project | shares compounds with Apaf1 inhib | fluorescence interference counterscreen, Apaf-1 assay format | IC50, µM | 460 tested, under 10 active | AID 588538, 2011; call rule not given here
TDP2 inh conf: human TDP2 enzyme inhibitors, retest, confirmation, biochemical, epi absorbance, recombinant enzyme; shares compounds with TDP2 absorb; absorbance read-out; inhibition, % at 12.8 µM; 22% of 1,100 active; in the data active means inhibition above about 25%;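 further: 0% = vehicle with enzyme and 100% = no enzyme buffer only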
Starred values were filed as active, the others as inactive; · = not tested or not shown. An excerpt weighted towards active compounds, which were near 2.1% of everything screened.

SMILES	Apaf1 inhib	TDP2 absorb	GSTO1 inh	PP1 counter	PP5 inh	Apaf-1 inh conf	Rh110 interf inh	TDP2 inh conf	others
O=C(Nc1cccc2ccccc12)/C(=C/c1cccc([N+](=O)[O-])c1)NC(=O)c1cccs1	-2	-3	1	2	-1	·	·	·
O=C(N[C@@H](Cc1ccccc1)C(=O)NCP(=O)(O)OC(Cc1ccccc1)C(=O)O)OCc1ccccc1 (some centres undefined)	·	6	·	·	·	·	·	·
CC(=O)Nc1ccc(NC(=O)CNC(=O)c2sc3ccccc3c2Cl)cc1	-10	-4	-10	0	1	·	·	·
c1ccc(-n2cnc3ccccc32)nc1	-5	-31	-3	-1	2	·	·	·
S=C(Nc1ccc(Cl)cc1)Nc1cccc2cnccc12	83*	35*	38*	-3	1	17	-1	31*
C=CCN(CC=C)C(=S)Nc1ccc2nsnc2c1	96*	72*	42*	-1	2	9	-5	59*
COC[C@H]1CCCN1c1cccc2c1S(=O)(=O)N1CC[C@H](C1)O2	·	1	·	·	·	·	·	·
CC(=O)c1ccc(NC(=O)c2noc(C(C)C)c2[N+](=O)[O-])cc1	-127	4	4	-1	3	·	·	·
Cc1nnc(N/N=C/c2cccc(OCc3ccc(Cl)c(Cl)c3)c2)n1N	77*	62*	46*	10	4	16	5	2
CCOc1ccc(CCN2C(=O)C(=O)N([C@H](CCCN(C)Cc3ccccc3)CNCc3ccccc3)C[C@@H]2C(C)C)cc1	26	·	·	·	·	·	·	·
O=C(NC1CCCCN(Cc2cccc(Cl)c2)C1=O)c1ccc(F)cc1 (centres undefined)	·	-4	·	·	·	·	·	·
CCC(=O)Nc1cc(ON=C(C)C)cc([N+](=O)[O-])c1	·	1	-3	1	1	·	·	·
COc1ccc(C(=O)Nc2nc3c(s2)Cc2cc(OC)ccc2-3)cc1	97*	32*	5	5	0	59*	4	38*	Fluor interf inh=>100
COc1ccc(NC2=C(NCCO)C(=O)c3ccccc3C2=O)cc1	70*	36*	44*	5	9	45*	6	34*	Fluor interf inh=>100
O=C(NC1=C(Nc2ccc(F)cc2)C(=O)c2ccccc2C1=O)c1ccc(Cl)cc1	70*	22	22	2	0	68*	2	·	Fluor interf inh=>100
COc1ccc(N)c2c1OCCC2=O	87*	34*	6	0	-2	11	9	-2
Cc1[nH][nH]c(=O)c1C(c1ccc(-c2cccc(C(=O)O)c2)o1)c1c(C)[nH][nH]c1=O	78*	63*	33	1	0	31	9	31*
COc1cc(-c2csc(C)n2)ccc1O	1	-2	0	-1	2	·	·	·
COc1ccc(C(=O)OCCN2CCN(C3CN(Cc4cn(Cc5ccccc5C(F)(F)F)nn4)S(=O)(=O)C3)CC2)cc1OC (centres undefined)	·	-7	·	·	·	·	·	·
N#CCCn1[nH]c(-c2ccccc2)cc1=O	72*	85*	39*	-5	-2	15	4	11
CC(=O)NC1=NN(c2ccccc2)C(=O)C1	15	55*	13	-4	0	·	·	5
C=CCNC(=S)Nc1ccc2nsnc2c1	23	9	16	-2	4	·	·	·
CCOc1ccc(C(=O)c2ccccc2C(=O)O)cc1OCC	-2	5	15	-1	-1	·	·	·
Cc1ccc(C(=O)N(Cc2nnc(-c3ccccc3Cl)o2)C2CC2)o1	·	1	·	·	·	·	·	·
Cc1ccc(-c2csc(NC(=O)CSc3nc4ccccc4[nH]3)n2)cc1	·	0	·	·	·	·	·	·
SMILES	Apaf1 inhib	TDP2 absorb	GSTO1 inh	PP1 counter	PP5 inh	Apaf-1 inh conf	Rh110 interf inh	TDP2 inh conf	others
CCCCOCCCNC(=O)C[C@H]1C[C@@]2(C(=O)OC)C(=C[C@H](C3CCCC3)O[C@@H]2C)N(CCc2ccc(OC)c(OC)c2)C1=O	·	1	·	·	·	·	·	·
Nc1ccc2nn(-c3ccccc3)nc2c1	93*	27*	·	·	·	32	14	13
COc1cccc(NC(=O)N2CCCC2C(=O)NC23CC4CC(CC(C4)C2)C3)c1 (centres undefined)	3	33*	-2	-4	2	·	·	7
O=C(Nc1ccc2nsnc2c1)N1CCCCC1	73*	5	25	-3	4	3	-3	·
O=C(Nc1ccc(C(O)(C(F)(F)F)C(F)(F)F)cc1)c1c(F)cccc1F	·	6	·	·	·	·	·	·
CCOC(=O)C1=C(COC(=O)c2ccc([N+](=O)[O-])s2)NC(=O)NC1C (centres undefined)	46*	39*	·	·	·	38	3	41*
CCCCOC(=O)CSC1=C(C#N)C(c2ccccc2OCC)C(C#N)C(=O)N1 (centres undefined)	5	·	10	1	0	·	·	·
Nc1ccc(Br)c2cccnc12	85*	47*	11	-5	1	46*	-1	41*	Fluor interf inh=>100
COc1cc2c(cc1OC)-c1cc3ccc4c(c3c[n+]1CC2)OCO4	73*	26*	42*	0	5	28	-3	9
CC(=O)Nc1ccc(S(=O)(=O)NC2=C(N3CCN(c4ccc(F)cc4)CC3)C(=O)c3ccccc3C2=O)cc1	64*	36*	57*	-1	4	64*	4	30*	Fluor interf inh=>100
O=C(N[C@H](Cc1ccccc1)C(=O)NCc1ccc(OC(F)(F)F)cc1)[C@H]1O[C@@H](n2ccc(=O)[nH]c2=O)[C@H](O)[C@@H]1O	·	-1	·	·	·	·	·	·

High-throughput results deposited in PubChem BioAssay by several laboratories.
